The test deals with 697 B-cell NF-kB luciferase, PMA/ionomycin, 16 h. The test can be described thus: stimulated NF-kB reporter signal decrease, 697 cells – cell-based, luminescence, B-cell NF-kB inhibitor project, SAR follow-up (AID 504485). In outline:
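Technique: luciferase luminescence with SteadyGlo reagent. Test system: human 697 B-cell line with NF-kB-driven luciferase reporter. Input: 15000 cells per well. Doses: dose series. Control set: DMSO and no-agonist wells. Timing: 1 h pretreatment, 16 h stimulation, 37 °C. Also added: PMA plus ionomycin stimulation of NF-kB.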

The structures appear in SMILES notation. Calls of active or inactive are those of the source.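 How the source made its calls: active means mean IC50 at or below 20 µM; inactive means the rest.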

A word on the IC50: it is the point on the concentration scale where inhibition reaches its midpoint. In the case of `Cc1oc(-c2ccc(OC(F)(F)F)cc2)nc1CSCC(=O)O`, the IC50 was 240 nM. As for `Cc1ccc(-c2nc(CSCC(=O)NC3CC3)c(C)o2)cc1`, the IC50 is 16200 nM. For `CCNC(=O)CCc1nc(-c2cccc(OC)c2)no1`, the IC50 is > 79000 nM (inactive).

As to `CCOc1ccc(-c2nc(CSCC(=O)NC3CCC3)c(C)o2)cc1`, the IC50 is 3230 nM. As for `CCNC(=O)CCc1nc(-c2cccc(C)c2)no1`, the figure is > 79000 nM (inactive); as for `CCOc1ccc(-c2nc(CSCC(=O)NCC3CC3)c(C)o2)cc1`, 1320 nM; as for `C#CCNC(=O)CSCc1nc(-c2ccc(OCC)cc2)oc1C`, under 150 nM. Take `Cc1oc(-c2ccccc2)nc1CSCC(=O)NC1CC1`: the IC50 was > 79000 nM (inactive). As for `COc1cccc(-c2cc(=O)c3cc(NC(=O)c4ccc(N(C)C)cc4)ccc3[nH]2)c1`, the figure is > 79000 nM (inactive); as for `CCCCc1ccc(-c2noc(CCC(=O)NC)n2)cc1`, 200 nM. As for `CCNC(=O)CCc1nc(-c2ccccc2C)no1`, the figure is > 79000 nM (inactive); as for `COc1ccc(-c2nc(CSCC(=O)NCc3ccco3)c(C)o2)cc1`, 29500 nM (inactive); as for `COC(=O)CCc1nc(-c2ccc(C(C)(C)C)cc2)no1`, under 160 nM. With `O=C(O)CCc1nc(-c2ccccc2)no1`, the IC50 is > 79000 nM (inactive). On to `CCNC(=O)CCc1nc(-c2ccc(CC)cc2)no1`, for which the IC50 is > 79000 nM (inactive). Under `CC(C)(C)NC(=O)CCc1nc(-c2ccccc2)no1` stands > 79000 nM (inactive); under `Cc1oc(-c2ccc(C(F)(F)F)cc2)nc1CSCC(=O)NC1CC1`, 15700 nM; under `CCN(CC)C(=O)CCc1nc(-c2ccc(C(C)(C)C)cc2)no1`, 58400 nM (inactive). As for `CCc1ccc(-c2nc(CSCC(=O)NC3CC3)c(-c3ccccc3)o2)cc1`, the IC50 is > 79000 nM (inactive).

As for `Cc1oc(-c2ccc(OC(F)(F)F)cc2)nc1CSCC(=O)NC1CC1`, the IC50 was 2230 nM. For `CCNC(=O)CCc1nc(-c2ccc(C(C)(C)C)cc2)no1`, the IC50 was 30 nM. Under `CCC(C)NC(=O)CCc1nc(-c2ccc(C(C)(C)C)cc2)no1` (stereo not drawn) stands 490 nM; under `Cc1oc(-c2ccccc2)nc1CSCC(=O)NCc1ccco1`, > 79000 nM (inactive); under `CC(C)(C)c1ccc(-c2noc(CCC(N)=O)n2)cc1`, under 160 nM. As for `CCCOc1ccc(-c2nc(CSCC(=O)O)c(C)o2)cc1`, the figure is under 150 nM; as for `CCc1ccc(-c2nc(CSCC(=O)NCc3ccco3)c(C)o2)cc1`, 49400 nM (inactive). As for `COc1cccc(-c2cc(=O)c3cc(NC(=O)c4ccccc4)ccc3[nH]2)c1`, the figure is > 79000 nM (inactive).

`CCCCc1ccc(-c2noc(CCC(=O)NC(C)CC)n2)cc1` (stereo not drawn): the IC50 is 670 nM.

As to `CCOc1ccc(-c2noc(CCC(=O)O)n2)cc1`, the IC50 is 34000 nM (inactive). As for `CCc1ccc(-c2noc(CCC(=O)NC)n2)cc1`, the figure is > 79000 nM (inactive). As for `CC(C)c1ccc(-c2noc(CCC(=O)NC3CC3)n2)cc1`, the figure is 260 nM.

Consider `O=C(CCc1nc(-c2ccccc2)no1)NC1CC1`, for which the IC50 was > 79000 nM (inactive). Under `CCOc1ccc(-c2nc(CSCC(N)=O)c(C)o2)cc1` stands under 150 nM.

As to `CCNC(=O)CCc1nc(-c2ccc(C(C)C)cc2)no1`, the half-maximal inhibitory concentration (IC50) was 320 nM.

Regarding `CCOc1ccc(-c2nc(CSCC(=O)NC3CC3)c(-c3ccccc3)o2)cc1`, the IC50 was > 79000 nM (inactive).

Take `CCCCOc1ccc(-c2nc(CSCC(=O)NC3CC3)c(C)o2)cc1`: the IC50 was 240 nM. Turning to `CCc1ccc(-c2noc(CCC(=O)NC(C)CC)n2)cc1` (stereo not drawn), the IC50 was > 79000 nM (inactive). Take `CCC(C)NC(=O)CCc1nc(-c2ccc(C(C)C)cc2)no1` (stereo not drawn): the IC50 is 7960 nM. Under `CCCCOc1ccc(-c2nc(CSCC(=O)O)c(C)o2)cc1` stands 180 nM; under `CCOc1ccccc1-c1nc(CSCC(=O)NC2CC2)c(C)o1`, > 79000 nM (inactive). In the case of `Cc1ccc(-c2nc(CSCC(=O)NCc3ccco3)c(C)o2)cc1`, the IC50 is > 79000 nM (inactive).

With `CCOc1ccc(-c2nc(CSCC(=O)N(C)C)c(C)o2)cc1`, the IC50 is > 79000 nM (inactive). As for `CNC(=O)CCc1nc(-c2ccc(C(C)(C)C)cc2)no1`, the figure is under 160 nM. For the compound `CCOc1ccc(-c2nc(CSCC(=O)NC(C)(C)C)c(C)o2)cc1`, the IC50 is 60500 nM (inactive). In the case of `CCCOc1ccc(-c2nc(CSCC(=O)NC3CC3)c(C)o2)cc1`, the IC50 is under 150 nM. For the compound `CCCCc1ccc(-c2noc(CCC(=O)NCC)n2)cc1`, the IC50 was 220 nM. For the compound `CCNC(=O)CCc1nc(-c2c(Cl)cccc2Cl)no1`, the IC50 was > 79000 nM (inactive). In the case of `CNC(=O)CCc1nc(-c2ccc(C(C)C)cc2)no1`, the half-maximal inhibitory concentration (IC50) is 210 nM. For `CCOc1ccc(-c2nc(CSCC(=O)NCc3ccco3)c(C)o2)cc1`, the IC50 was 210 nM. As for `CCOc1ccc(-c2nc(CSCC(=O)NC3CC3)c(C)o2)cc1`, the figure is 190 nM; as for `CCOc1ccccc1-c1nc(CSCC(=O)O)c(C)o1`, > 79000 nM (inactive); as for `CCOC(=O)CC(NC(=O)c1ccc(Br)cc1)c1ccc(F)c([N+](=O)[O-])c1` (stereo not drawn), 36800 nM (inactive).

`CN(C)C(=O)CCc1nc(-c2ccc(C(C)(C)C)cc2)no1`: the IC50 is 41500 nM (inactive). `CC(C)(C)c1ccc(-c2noc(CCC(=O)NC3CC3)n2)cc1`: the IC50 was 60 nM. `CCCCc1ccc(-c2noc(CCC(=O)NC3CC3)n2)cc1`: the IC50 was 210 nM. As for `COc1ccc(-c2nc(CSCC(=O)NC3CC3)c(C)o2)cc1`, the figure is 29200 nM (inactive); as for `CCOc1ccc(-c2nc(CSCC(=O)N3CCOCC3)c(C)o2)cc1`, > 79000 nM (inactive).

On to `CCNC(=O)CCc1nc(-c2ccccc2Cl)no1`, for which the IC50 was > 79000 nM (inactive). Consider `CCc1ccc(-c2noc(CCC(=O)NC(C)(C)C)n2)cc1`, for which the IC50 was > 79000 nM (inactive). Consider `CC(C)(C)c1ccc(-c2noc(CCC(=O)NC3CCC3)n2)cc1`, for which the IC50 was 410 nM.

As to `CCC(C)NC(=O)CCc1nc(-c2ccccc2)no1` (stereo not drawn), the IC50 was > 79000 nM (inactive). Under `CC(C)c1ccc(-c2noc(CCC(=O)NC(C)(C)C)n2)cc1` stands 26900 nM (inactive); under `CCc1ccc(-c2nc(CSCC(=O)NC3CC3)c(C)o2)cc1`, 480 nM; under `CC(C)Nc1ccc(C(CC(=O)O)NC(=O)c2ccccc2)cc1[N+](=O)[O-]` (stereo not drawn), > 79000 nM (inactive). Take `CCc1ccc(-c2noc(CCC(=O)NC3CC3)n2)cc1`: the IC50 was > 79000 nM (inactive).

For `CCNC(=O)CCc1nc(-c2cccc(F)c2)no1`, the IC50 was > 79000 nM (inactive). Under `CCNC(=O)CCc1nc(-c2ccc(OCC)cc2)no1` stands > 79000 nM (inactive); under `CCCCOc1ccc(-c2nc(CSCC(=O)NCc3ccco3)c(C)o2)cc1`, 260 nM; under `CCCOc1ccc(-c2nc(CSCC(=O)NCc3ccco3)c(C)o2)cc1`, 170 nM. On to `CCOc1ccc(-c2nc(CSCC(=O)O)c(C)o2)cc1`, for which the IC50 was under 150 nM. For `COc1ccc(C(=O)Nc2ccc3[nH]c(-c4cccc(OC)c4)cc(=O)c3c2)cc1`, the IC50 was > 79000 nM (inactive). As for `CCCCc1ccc(-c2noc(CCC(=O)NC(C)(C)C)n2)cc1`, the 50% inhibitory concentration (IC50) was 2310 nM. For `Cc1oc(-c2ccc(C(F)(F)F)cc2)nc1CSCC(=O)O`, the IC50 is 970 nM. For the compound `CC(C)(C)c1ccc(-c2noc(CCC(=O)O)n2)cc1`, the IC50 was 190 nM.

With `CCOc1ccc(-c2nc(CSCC(=O)NC)c(C)o2)cc1`, the IC50 is 330 nM. Under `CCNC(=O)CCc1nc(-c2ccccc2)no1` stands > 79000 nM (inactive); under `CCOc1cccc(-c2nc(CSCC(=O)NC3CC3)c(C)o2)c1`, > 79000 nM (inactive); under `CNC(=O)CCc1nc(-c2ccccc2)no1`, > 79000 nM (inactive).
